According to ChEMBL document CHEMBL3758075, “Synthesis and pharmacological evaluation of nucleoside prodrugs designed to target siderophore biosynthesis in Mycobacterium tuberculosis” (Bioorg Med Chem, 2016):

How the values were obtained:
[1] = Retention time of compound by RP-HPLC method; assay type: physicochemical
Procedure, shortened: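 Reversed-phase C18 column (5 µm, 4.6 × 250 mm). Mobile phase 20 mM triethylammonium bicarbonate pH 7.5 / acetonitrile. Gradient 5–70% acetonitrile over 10 min, then 90% to 16 min, then 3 min re-equilibration at 5%.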

[2] = Aqueous stability in pH 1.2 simulated gastric fluid assessed as prodrug remaining at 100 uM after 2 hrs by HPLC method; assay type: physicochemical; settings: simulated gi fluid, pH 1.2, 2 h
Procedure, shortened: (§1)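 Compound 100 µM (2% DMSO final) incubated in triplicate at 37 °C in simulated gastric fluid pH 1.2 or 100 mM HEPES pH 7.4. Samples taken at 0 and 120 min, placed on ice and analysed by RP-HPLC for prodrug and released parent; percentage of prodrug remaining at 120 min calculated.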

[3] = Aqueous stability in pH 7.4 HEPES buffer assessed as prodrug remaining at 100 uM after 2 hrs by HPLC method; assay type: physicochemical; settings: pH 7.4, 2 h; procedure, shortened: as §1
Plasma [4] = assay: Half life in CD-1 mouse plasma assessed as N-(N-(((2R,3R,4R,5R)-5-(6-amino-9H-purin-9-yl)-4-fluoro-3-hydroxytetrahydrofuran-2-yl)methyl)sulfamoyl)-2-hydroxybenzamide by HPLC method; assay type: ADME, cell-free
Procedure, shortened: (§2)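 Pooled female plasma (CD-1 mouse, Sprague-Dawley rat, human) preincubated 5 min at 37 °C, then spiked from a 10 mM DMSO stock; triplicate. Samples at 0–360 min quenched with equal volume 10% TCA, centrifuged, supernatant run on HPLC. Half-life or percentage remaining at 6 h derived.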

Plasma [5] = assay: Stability in Sprague-Dawley rat plasma assessed as residual compound after 6 hrs by HPLC method; assay type: ADME, cell-free; procedure, shortened: as §2
Plasma [6] = assay: Stability in human plasma assessed as residual compound after 6 hrs by HPLC method; assay type: ADME, cell-free; procedure, shortened: as §2
Plasma [7] = assay: Stability in CD-1 mouse plasma assessed as residual compound after 6 hrs by HPLC method; assay type: ADME, cell-free; procedure, shortened: as §2
[8] = Apparent permeability from apical to basolateral side in human Caco2 cells at 100 uM incubated for 2 hrs by HPLC method; assay type: ADME, cell-based; settings: Caco-2
Procedure, shortened: (§3)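 Caco-2 cells (passage 50–70) grown 21 days on 0.4 µm transwell inserts; wells with TER >300 Ωcm2 used. Apical CAB pH 6.0, basolateral CAB pH 7.4, preincubated 60 min at 65 rpm. Test compound 100 µM in donor with lucifer yellow for tight-junction integrity. Acceptor levels of prodrug plus hydrolyzed parent measured by HPLC over time with cumulative sampling. Papp = flux/(area × C0); efflux ratio = BL-AP/AP-BL.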

[9] = Apparent permeability from basolateral to apical side in human Caco2 cells at 100 uM incubated for 2 hrs by HPLC method; assay type: ADME, cell-based; settings: Caco-2; procedure, shortened: as §3
[10] = Efflux ratio of permeability from basolateral to apical side over apical to basolateral side in human Caco2 cells incubated for 2 hrs by HPLC method; assay type: ADME, cell-based; settings: Caco-2; procedure, shortened: as §3
[11] = Permeability from apical to basolateral side in human Caco2 cells assessed as prodrug remaining in apical side for 2 hrs by HPLC method; assay type: ADME, cell-based; settings: caco-2, 2 h
Procedure, shortened: (§4)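 Bidirectional Caco-2 transwell run (21-day monolayers, TER >300 Ωcm2, apical pH 6.0 / basolateral pH 7.4 buffers, 100 µM donor). Intact prodrug left in the apical and basolateral compartments at 2 h quantified by reversed-phase HPLC, with hydrolysis to parent tracked.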

[12] = Permeability from basolateral to apical side in human Caco2 cells assessed as prodrug remaining in apical side for 2 hrs by HPLC method; assay type: ADME, cell-based; settings: caco-2, 2 h; procedure, shortened: as §4
[13] = Permeability from apical to basolateral side in human Caco2 cells assessed as prodrug remaining in basolateral side for 2 hrs by HPLC method; assay type: ADME, cell-based; settings: caco-2, 2 h; procedure, shortened: as §4
[14] = Permeability from basolateral to apical side in human Caco2 cells assessed as prodrug remaining in basolateral side for 2 hrs by HPLC method; assay type: ADME, cell-based; settings: caco-2, 2 h; procedure, shortened: as §4
Plasma [15] = assay: Half life in Sprague-Dawley rat plasma assessed as N-(N-(((2R,3R,4R,5R)-5-(6-amino-9H-purin-9-yl)-4-fluoro-3-hydroxytetrahydrofuran-2-yl)methyl)sulfamoyl)-2-hydroxybenzamide by HPLC method; assay type: ADME, cell-free; procedure, shortened: as §2
[16] = Aqueous stability in pH 1.2 simulated gastric fluid assessed as compound remaining after 2 hrs by HPLC method; assay type: physicochemical; settings: simulated gi fluid, pH 1.2, 2 h; procedure, shortened: as §1
[17] = Aqueous stability in pH 7.4 HEPES buffer assessed as compound remaining after 2 hrs by HPLC method; assay type: physicochemical; settings: pH 7.4, 2 h; procedure, shortened: as §1
[18] = Drug level in pH 7.4 HEPES buffer treated with 100 uM 9-[3-O-(Acetyl)-2,5-dideoxy-2-fluoro-5-{N-(N-2-hydroxybenzoyl)sulfamoyl}amino-b-D-ribofuranosyl]adenine triethylammonium salt for 2 hrs by HPLC analysis; assay type: physicochemical; settings: pH 7.4, 2 h; procedure, shortened: as §1

SMILES	Retention_time [1] [min]	Stability [2] [%]	Stability [3] [%]	t1/2 (Plasma [4]) [h]	Stability (Plasma [5]) [%]	Stability (Plasma [6]) [%]	Stability (Plasma [7]) [%]	Papp A→B at 2 h, 100 µM [8] [×10⁻⁶ cm/s]	Papp B→A at 2 h, 100 µM [9] [×10⁻⁶ cm/s]	efflux ratio at 2 h [10]	permeability [11] [%]	permeability [12] [%]	permeability [13] [%]	permeability [14] [%]	t1/2 (Plasma [15]) [h]	Stability [16] [%]	Stability [17] [%]	Drug metabolism [18]
CCC(=O)O[C@H]1[C@@H](F)[C@H](n2cnc3c(N)ncnc32)O[C@@H]1CNS(=O)(=O)NC(=O)c1ccccc1O.CCN(CC)CC	10	97	100	3.3	58	70												
Nc1ncnc2c1ncn2[C@@H]1O[C@H](COS(=O)(=O)NC(=O)c2ccccc2O)[C@@H](O)[C@H]1O	7.8																	
CCC(CC)C(=O)O[C@H]1[C@@H](F)[C@H](n2cnc3c(N)ncnc32)O[C@@H]1CNS(=O)(=O)NC(=O)c1ccccc1O.CCN(CC)CC		100	100		93	94	83	0.5	3.8	7.6	97	78	90	99				
CC(C)C(=O)O[C@H]1[C@@H](F)[C@H](n2cnc3c(N)ncnc32)O[C@@H]1CNS(=O)(=O)NC(=O)c1ccccc1O.CCN(CC)CC	10.7	98	100	3.7	72			0.4	3.4	8.5	88	53	73	95				
CCCCCCCC(=O)O[C@H]1[C@@H](F)[C@H](n2cnc3c(N)ncnc32)O[C@@H]1CNS(=O)(=O)NC(=O)c1ccccc1O.CCN(CC)CC	13.7	93	98	0.7	86			3.9	6.9	1.8	29	1	3	90				
CCCC(=O)O[C@H]1[C@@H](F)[C@H](n2cnc3c(N)ncnc32)O[C@@H]1CNS(=O)(=O)NC(=O)c1ccccc1O.CCN(CC)CC	10.4	97	100	2.2	61	64		0.5	3.5	7	74	15	63	93				
CC(=O)O[C@H]1[C@@H](F)[C@H](n2cnc3c(N)ncnc32)O[C@@H]1CNS(=O)(=O)NC(=O)c1ccccc1O.CCN(CC)CC	9.5	97	92	4.6		61		1.1	1.6	1.5	93	88	81	86	5.7			
Nc1ncnc2c1ncn2[C@@H]1O[C@H](CNS(=O)(=O)NC(=O)c2ccccc2O)[C@@H](O)[C@H]1F	8.9															100	100	metabolite_detected
CCCCC(=O)O[C@H]1[C@@H](F)[C@H](n2cnc3c(N)ncnc32)O[C@@H]1CNS(=O)(=O)NC(=O)c1ccccc1O.CCN(CC)CC	11.9	98	100	1.6	53	66												
CCCCCCCCCCCC(=O)O[C@H]1[C@@H](F)[C@H](n2cnc3c(N)ncnc32)O[C@@H]1CNS(=O)(=O)NC(=O)c1ccccc1O.CCN(CC)CC	9.9	76	100	1.6	95	98												
